Results from ChEMBL document CHEMBL1687848, “In vitro effect of qnrA1, qnrB1, and qnrS1 genes on fluoroquinolone activity against isogenic Escherichia coli isolates with mutations in gyrA and parC” (2011).
Values after ≈ are worked out from the molar mass of the structure shown.

Key:
Assay type in all cases: functional
Escherichia coli [1] = assay: Antibacterial activity against qnrS gene expressing Escherichia coli ATCC 25922 harboring ParC S80R mutant and pBK-QnrS1 by broth microdilution method
Escherichia coli [2] = assay: Antibacterial activity against qnrB gene expressing Escherichia coli ATCC 25922 harboring GyrA S83L mutant and pBK-QnrB1 by broth microdilution method
Escherichia coli [3] = assay: Antibacterial activity against qnrA gene expressing Escherichia coli ATCC 25922 harboring GyrA S83L mutant and pBK-QnrA1 by broth microdilution method
Escherichia coli [4] = assay: Antibacterial activity against qnrA gene expressing Escherichia coli ATCC 25922 harboring ParC S80R mutant and pBK-QnrA1 by broth microdilution method
Escherichia coli [5] = assay: Antibacterial activity against Escherichia coli ATCC 25922 expressing qnrA gene and pBK-QnrA1 by broth microdilution method
Escherichia coli [6] = assay: Antibacterial activity against Escherichia coli ATCC 25922 expressing qnrB gene and pBK-QnrB1 by broth microdilution method
Escherichia coli [7] = assay: Antibacterial activity against Escherichia coli ATCC 25922 expressing qnrS gene and pBK-QnrS1 by broth microdilution method
Escherichia coli [8] = assay: Antibacterial activity against Escherichia coli ATCC 25922 by broth microdilution method
Escherichia coli [9] = assay: Antibacterial activity against Escherichia coli ATCC 25922 harboring GyrA S83L mutant by broth microdilution method
Escherichia coli [10] = assay: Antibacterial activity against qnrA gene expressing Escherichia coli ATCC 25922 harboring ParC S80R mutant, ParC S80R mutant and pBK-QnrA1 by broth microdilution method
Escherichia coli [11] = assay: Antibacterial activity against qnrB gene expressing Escherichia coli ATCC 25922 harboring ParC S80R mutant, ParC S80R mutant and pBK-QnrB1 by broth microdilution method
Escherichia coli [12] = assay: Antibacterial activity against Escherichia coli ATCC 25922 assessed as mutant prevention concentration
Escherichia coli [13] = assay: Antibacterial activity against Escherichia coli ATCC 25922 expressing qnrA gene and pBK-QnrA1 assessed as mutant prevention concentration
Escherichia coli [14] = assay: Antibacterial activity against Escherichia coli ATCC 25922 expressing qnrS gene and pBK-QnrS1 assessed as mutant prevention concentration
Escherichia coli [15] = assay: Antibacterial activity against Escherichia coli ATCC 25922 harboring GyrA S83L mutant assessed as mutant prevention concentration
Escherichia coli [16] = assay: Antibacterial activity against qnrA gene expressing Escherichia coli ATCC 25922 harboring GyrA S83L mutant and pBK-QnrA1 assessed as mutant prevention concentration
Escherichia coli [17] = assay: Antibacterial activity against qnrB gene expressing Escherichia coli ATCC 25922 harboring GyrA S83L mutant and pBK-QnrB1 assessed as mutant prevention concentration
Escherichia coli [18] = assay: Antibacterial activity against qnrS gene expressing Escherichia coli ATCC 25922 harboring GyrA S83L mutant and pBK-QnrS1 assessed as mutant prevention concentration
Escherichia coli [19] = assay: Ratio of mutant prevention concentration to MIC for Escherichia coli ATCC 25922
In short: (§1)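 MIC: broth microdilution per CLSI, in duplicate. The ratio is MPC over MIC. Strains are E. coli ATCC 25922 or its GyrA Ser83Leu gene-replacement mutant, with qnr genes on pBK-CMV introduced by electroporation.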

Escherichia coli [20] = assay: Ratio of mutant prevention concentration to MIC for Escherichia coli ATCC 25922 expressing qnrB gene and pBK-QnrB1; in short: as §1
Escherichia coli [21] = assay: Ratio of mutant prevention concentration to MIC for Escherichia coli ATCC 25922 expressing qnrS gene and pBK-QnrS1; in short: as §1
Escherichia coli [22] = assay: Ratio of mutant prevention concentration to MIC for Escherichia coli ATCC 25922 harboring GyrA S83L mutant; in short: as §1
Escherichia coli [23] = assay: Ratio of mutant prevention concentration to MIC for qnrB gene expressing Escherichia coli ATCC 25922 harboring GyrA S83L mutant and pBK-QnrB1; in short: as §1
Escherichia coli [24] = assay: Ratio of mutant prevention concentration to MIC for qnrS gene expressing Escherichia coli ATCC 25922 harboring GyrA S83L mutant and pBK-QnrS1; in short: as §1
Escherichia coli [25] = assay: Antibacterial activity against Escherichia coli ATCC 25922 expressing qnrA gene and pBK-QnrA1 assessed as earliest time required to resistant colonies visible one step below mutant prevention concentration
Escherichia coli [26] = assay: Antibacterial activity against Escherichia coli ATCC 25922 expressing qnrB gene and pBK-QnrB1 assessed as earliest time required to resistant colonies visible one step below mutant prevention concentration
Escherichia coli [27] = assay: Antibacterial activity against Escherichia coli ATCC 25922 expressing qnrS gene and pBK-QnrS1 assessed as earliest time required to resistant colonies visible one step below mutant prevention concentration
Escherichia coli [28] = assay: Antibacterial activity against Escherichia coli ATCC 25922 harboring GyrA S83L mutant assessed as earliest time required to resistant colonies visible one step below mutant prevention concentration
Escherichia coli [29] = assay: Antibacterial activity against qnrA gene expressing Escherichia coli ATCC 25922 harboring GyrA S83L mutant and pBK-QnrA1 assessed as earliest time required to resistant colonies visible one step below mutant prevention concentration
Escherichia coli [30] = assay: Antibacterial activity against qnrB gene expressing Escherichia coli ATCC 25922 harboring GyrA S83L mutant and pBK-QnrB1 assessed as earliest time required to resistant colonies visible one step below mutant prevention concentration
Escherichia coli [31] = assay: Antibacterial activity against qnrS gene expressing Escherichia coli ATCC 25922 harboring GyrA S83L mutant and pBK-QnrS1 assessed as earliest time required to resistant colonies visible one step below mutant prevention concentration
Escherichia coli [32] = assay: Antibacterial activity against Escherichia coli ATCC 25922 expressing qnrA gene and pBK-QnrA1 assessed as resistant colonies recovered one step below mutant prevention concentration
In short: (§2)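 Resistant colonies recovered from Mueller-Hinton plates one concentration step below the MPC for each fluoroquinolone were retested for MIC. Mutants taken from plated concentrations closest to the MPC had the QRDRs of gyrA and parC analysed.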

Escherichia coli [33] = assay: Antibacterial activity against Escherichia coli ATCC 25922 expressing qnrB gene and pBK-QnrB1 assessed as resistant colonies recovered one step below mutant prevention concentration; in short: as §2
Escherichia coli [34] = assay: Antibacterial activity against Escherichia coli ATCC 25922 expressing qnrS gene and pBK-QnrS1 assessed as resistant colonies recovered one step below mutant prevention concentration; in short: as §2
Escherichia coli [35] = assay: Antibacterial activity against Escherichia coli ATCC 25922 harboring GyrA S83L mutant assessed as resistant colonies recovered one step below mutant prevention concentration; in short: as §2
Escherichia coli [36] = assay: Antibacterial activity against qnrA gene expressing Escherichia coli ATCC 25922 harboring GyrA S83L mutant and pBK-QnrA1 assessed as resistant colonies recovered one step below mutant prevention concentration; in short: as §2
Escherichia coli [37] = assay: Antibacterial activity against qnrS gene expressing Escherichia coli ATCC 25922 harboring GyrA S83L mutant and pBK-QnrS1 assessed as resistant colonies recovered one step below mutant prevention concentration; in short: as §2

CCn1cc(C(=O)O)c(=O)c2cc(F)c(N3CCNCC3)cc21 [NORFLOXACIN]
MBC (Escherichia coli [1]): 0.5 µg/mL (≈ 1.57 µM) | MIC (Escherichia coli [1]): 0.5 µg/mL (≈ 1.57 µM) | MBC (Escherichia coli [2]): 1 µg/mL (≈ 3.13 µM) | MIC (Escherichia coli [2]): 1 µg/mL (≈ 3.13 µM) | MBC (Escherichia coli [3]): 2 µg/mL (≈ 6.26 µM) | MIC (Escherichia coli [3]): 2 µg/mL (≈ 6.26 µM) | MBC (Escherichia coli [4]): 2 µg/mL (≈ 6.26 µM) | MIC (Escherichia coli [4]): 0.5 µg/mL (≈ 1.57 µM) | MBC (Escherichia coli [5]): 1 µg/mL (≈ 3.13 µM) | MIC (Escherichia coli [5]): 0.5 µg/mL (≈ 1.57 µM) | MBC (Escherichia coli [6]): 0.5 µg/mL (≈ 1.57 µM) | MIC (Escherichia coli [6]): 0.25 µg/mL (≈ 0.783 µM) | MBC (Escherichia coli [7]): 1 µg/mL (≈ 3.13 µM) | MIC (Escherichia coli [7]): 0.5 µg/mL (≈ 1.57 µM) | MBC (Escherichia coli [8]): 0.03 µg/mL (≈ 0.0939 µM) | MIC (Escherichia coli [8]): 0.015 µg/mL (≈ 0.047 µM) | MBC (Escherichia coli [9]): 0.5 µg/mL (≈ 1.57 µM) | MIC (Escherichia coli [9]): 0.125 µg/mL (≈ 0.391 µM) | MBC (Escherichia coli [10]): 64 µg/mL (≈ 200 µM) | MIC (Escherichia coli [10]): 8 µg/mL (≈ 25.1 µM) | MBC (Escherichia coli [11]): 4 µg/mL (≈ 12.5 µM) | MIC (Escherichia coli [11]): 4 µg/mL (≈ 12.5 µM) | Activity (Escherichia coli [12]): 4 µg/mL | Activity (Escherichia coli [13]): 8 µg/mL | Activity (Escherichia coli [14]): 8 µg/mL | Activity (Escherichia coli [15]): 8 µg/mL | Activity (Escherichia coli [16]): 16 µg/mL | Activity (Escherichia coli [17]): 16 µg/mL | Activity (Escherichia coli [18]): 32 µg/mL | Ratio (Escherichia coli [19]): 266.7 | Ratio (Escherichia coli [20]): 32 | Ratio (Escherichia coli [21]): 16 | Ratio (Escherichia coli [22]): 32 | Ratio (Escherichia coli [23]): 16 | Ratio (Escherichia coli [24]): 16 | Time (Escherichia coli [25]): 24 h | Time (Escherichia coli [26]): 48 h | Time (Escherichia coli [27]): 24 h | Time (Escherichia coli [28]): 24 h | Time (Escherichia coli [29]): 24 h | Time (Escherichia coli [30]): 24 h | Time (Escherichia coli [31]): 24 h | MIC (Escherichia coli [32]): 1 µg/mL (≈ 3.13 µM) | MIC (Escherichia coli [33]): 0.5 µg/mL (≈ 1.57 µM) | MIC (Escherichia coli [34]): 1 µg/mL (≈ 3.13 µM) | MIC (Escherichia coli [35]): 2 µg/mL (≈ 6.26 µM) | MIC (Escherichia coli [36]): 8 µg/mL (≈ 25.1 µM) | MIC (Escherichia coli [37]): 2 µg/mL (≈ 6.26 µM)
